Source: ChEMBL document CHEMBL3739336, “Identification of dual PPARα/γ agonists and their effects on lipid metabolism” (Bioorg Med Chem, 2015)
The source made the active and inactive calls. The calls are words filed in the database; no cut-off is given here.

What was measured:
[1] = target: Peroxisome proliferator-activated receptor (Homo sapiens) (UniProt P37231+Q07869+Q03181); assay: Agonist activity at PPAR in human THP1 cells assessed as induction of ABCG1 expression at 20 uM after 24 hrs by Western blot analysis relative to control; assay type: cell-based; details: THP-1
in vitro = details: human, HEK293 cells
[2] = target: T1, Peroxisome proliferator-activated receptor gamma (Mus musculus) (UniProt P37238); assay: Agonist activity at PPARgamma in mouse 3T3-L1 cells assessed as increase of triacylglycerol accumulation at 20 uM after 18 hrs by ORO staining; assay type: cell-based
T1 sequence (whole entry): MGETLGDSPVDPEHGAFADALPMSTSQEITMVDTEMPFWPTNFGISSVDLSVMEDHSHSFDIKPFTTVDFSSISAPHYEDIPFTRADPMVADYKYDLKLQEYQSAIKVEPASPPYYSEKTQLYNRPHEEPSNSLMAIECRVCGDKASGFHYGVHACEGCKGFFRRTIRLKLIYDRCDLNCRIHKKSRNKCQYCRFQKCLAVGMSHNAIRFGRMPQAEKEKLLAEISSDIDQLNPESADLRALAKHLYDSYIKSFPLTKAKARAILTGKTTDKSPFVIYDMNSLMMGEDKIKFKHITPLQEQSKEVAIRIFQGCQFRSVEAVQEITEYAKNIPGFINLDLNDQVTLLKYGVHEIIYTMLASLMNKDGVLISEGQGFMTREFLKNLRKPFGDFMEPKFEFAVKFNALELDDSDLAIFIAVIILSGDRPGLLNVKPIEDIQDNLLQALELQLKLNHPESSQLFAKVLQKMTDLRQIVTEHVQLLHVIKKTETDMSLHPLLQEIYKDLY
How it was run: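 Differentiated 3T3-L1 adipocytes on coverslips, treated for 18 h (overnight) with 20 μM or 25 μM. Cells fixed in 4% PFA, rinsed in 60% isopropanol, stained 10 min with Oil Red O (0.5% stock diluted 6/4 in water), then imaged by microscopy for neutral lipid.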

[3] = target: T2, Peroxisome proliferator-activated receptor alpha (Homo sapiens) (UniProt Q07869); assay: Agonist activity at PPARalpha in human HuH7 cells assessed as increase of fatty acid oxidation by measuring CO2 production using […] at 20 uM after 18 hrs by scintillation counting; assay type: cell-based; details: Huh-7
T2 sequence (whole entry): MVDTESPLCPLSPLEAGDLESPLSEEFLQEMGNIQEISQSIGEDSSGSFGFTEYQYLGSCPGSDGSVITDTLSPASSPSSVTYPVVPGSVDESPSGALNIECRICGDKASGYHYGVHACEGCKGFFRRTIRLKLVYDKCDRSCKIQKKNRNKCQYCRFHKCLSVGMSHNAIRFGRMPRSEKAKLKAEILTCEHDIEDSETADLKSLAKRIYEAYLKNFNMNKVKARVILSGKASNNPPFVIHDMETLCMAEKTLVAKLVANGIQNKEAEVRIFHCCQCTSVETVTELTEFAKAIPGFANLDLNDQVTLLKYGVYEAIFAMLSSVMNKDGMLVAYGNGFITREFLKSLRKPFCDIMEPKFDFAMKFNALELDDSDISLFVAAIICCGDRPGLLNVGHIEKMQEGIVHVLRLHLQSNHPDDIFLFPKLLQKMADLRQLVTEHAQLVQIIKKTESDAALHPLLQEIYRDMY

[4] = target: T2, Peroxisome proliferator-activated receptor alpha (Homo sapiens); assay: Agonist activity at PPARalpha in human HuH7 cells assessed as increase of CPT1alpha expression at 20 uM by Western blotting relative to control; assay type: cell-based; details: Huh-7
How it was run: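 HuH7 hepatoma cells (DMEM/F-12, 10% FCS) incubated overnight ± 20 μM. Whole-cell lysates run on 12% SDS-PAGE and immunoblotted for CPT1α with HRP secondary and ECL. Band intensity normalised to actin; mean ± SEM, n = 3.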

Sequence of Peroxisome proliferator-activated receptor (Homo sapiens) (P37231 whole entry, looked up, one chain of several): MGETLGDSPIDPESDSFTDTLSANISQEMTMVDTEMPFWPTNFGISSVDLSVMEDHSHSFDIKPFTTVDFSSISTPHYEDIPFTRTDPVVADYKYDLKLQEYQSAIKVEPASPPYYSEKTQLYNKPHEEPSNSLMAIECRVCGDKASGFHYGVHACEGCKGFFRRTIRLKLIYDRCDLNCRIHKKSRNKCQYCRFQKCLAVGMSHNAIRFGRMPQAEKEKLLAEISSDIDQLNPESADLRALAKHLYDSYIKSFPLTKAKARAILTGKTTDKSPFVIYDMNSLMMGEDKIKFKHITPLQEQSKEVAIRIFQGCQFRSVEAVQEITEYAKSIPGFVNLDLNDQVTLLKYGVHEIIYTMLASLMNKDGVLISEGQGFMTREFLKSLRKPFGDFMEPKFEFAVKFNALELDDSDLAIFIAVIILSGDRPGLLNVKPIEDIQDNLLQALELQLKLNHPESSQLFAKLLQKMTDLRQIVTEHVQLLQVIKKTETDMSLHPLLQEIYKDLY
Sequence of Peroxisome proliferator-activated receptor (Homo sapiens) (Q03181 whole entry, looked up, one chain of several): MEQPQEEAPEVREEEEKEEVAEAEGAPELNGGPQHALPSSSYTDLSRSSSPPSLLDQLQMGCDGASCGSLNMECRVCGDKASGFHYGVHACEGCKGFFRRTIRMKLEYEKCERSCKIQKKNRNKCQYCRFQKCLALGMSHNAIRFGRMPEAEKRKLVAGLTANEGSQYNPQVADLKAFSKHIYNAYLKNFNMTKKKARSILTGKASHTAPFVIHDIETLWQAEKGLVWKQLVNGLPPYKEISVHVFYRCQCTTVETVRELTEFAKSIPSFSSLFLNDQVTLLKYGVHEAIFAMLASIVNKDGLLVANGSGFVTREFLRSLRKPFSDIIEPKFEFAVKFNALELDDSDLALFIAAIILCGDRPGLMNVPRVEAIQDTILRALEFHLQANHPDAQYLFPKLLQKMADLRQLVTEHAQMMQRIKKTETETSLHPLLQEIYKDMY

Row | SMILES | Activity [1] | inhibition at 100 µM (in vitro) [%] | Activity [3] | fold change (FC) [1] | further results
1 | COc1ccc2c(=O)c(-c3ccccc3)coc2c1C | inactive | – | – | – | –
2 | CN(CCOc1ccc(CC2SC(=O)NC2=O)cc1)c1ccccn1 (stereo not given) [ROSIGLITAZONE] | – | < 5 | – | – | –
3 | CCN(CC)c1ccc(NC(=O)c2ccccc2OCC(=O)N2CCc3ccccc32)cc1 | – | – | Active | 3 | Activity [2]: 20%; fold change (FC) [4]: > 2
4 | Cn1c(Cc2ccccc2)nn(CN2CCC(c3ccccc3)CC2)c1=S | – | – | – | 3 | –
5 | CCOc1ccc2c(=O)c(-c3ccccc3)coc2c1C | inactive | – | – | – | –
6 | Cc1cccc(Nc2cc(Cl)nc(SCC(=O)O)n2)c1C [PIRINIXIC ACID] | – | < 5 | Active | – | –
